# Screens from PubChem.
# The list is not random: actives were taken first. Their share in the collection is about 1.9%.
# LYP inh 2 – PTPN22 phosphatase inhibitors, primary screen, biochemical, DiFMUP fluorescence, 2 µM. inhibition, % at 2 µM. 96,000 compounds, 0.21% hits. AID 640, 2007. recombinant LYP catalytic domain;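 active means inhibition at 2 µM at or above a set limit, the screen mean plus 3 SD, cut at about 24% in these data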;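 further: 0% = DMSO with enzyme and 100% = enzyme fully blocked by orthovanadate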
# EphB4 antag – EphB4-ephrin-B2 interaction antagonists, primary screen, biochemical, TNYL-RAW peptide probe, fluorescence polarization; inhibition, % at 7 µM; 97,000 compounds, 0.15% hits; EphB4 LBD / TNYL-RAW-Alexa532 peptide; AID 720, 2007; Ephrin type-B receptor 4 (Homo sapiens), P54760;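 active means inhibition above the screen-wide mean inhibition plus 3 SD, cut at about 15% in these data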;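 further: 0% = DMSO wells and 100% = excess unlabeled TNYL-RAW peptide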
# FAK blocker – FAK kinase inhibitors, primary screen, biochemical; AID 727, 2007; inhibition, %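 (tested at 7 µM)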; 97,000 compounds, 0.84% hits; biochemical FAK kinase activity assay;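 further: 0% = DMSO and 100% = reference compound high control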
# LYP act – LYP phosphatase activators, primary screen, biochemical, DiFMUP fluorescence, 2 µM | 96,000 compounds, 0.11% hits | activation, % at 2 µM | recombinant LYP; 0 = plate median, 100 = signal doubled;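 active means activation at 2 µM above a set limit, the mean plus 5 SD, cut at about 37% in these data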
# Rev-RRE block – HIV-1 Rev-RRE binding inhibitors, primary screen, biochemical, FRET, protein-RNA interaction; P05866; Rev peptide-RRE RNA binding; inhibition, % at 8 µM; 97,000 compounds, 0.79% hits; AID 704, 2007;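 active means inhibition above the screen-wide mean plus 3 SD, cut at about 35% in these data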;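 further: 0% = median DMSO wells and 100% = median Neomycin B control wells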
# Target sequence (P05866 whole entry, looked up): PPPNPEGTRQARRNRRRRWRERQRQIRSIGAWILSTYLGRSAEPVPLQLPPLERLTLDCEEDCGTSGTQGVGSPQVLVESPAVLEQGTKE
#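 Material: labelled RRE RNA duplex and labelled Rev peptide / Buffer or medium: HEPES pH 7.5 salt buffer with EDTA / Compound dosing: single point, 8 µM final nominal compound concentration / Benchmarks: DMSO low control, neomycin B high control / Timing: 5 min preincubation and 15 min binding, 25 °C / Technique: FRET fluorescence readout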
# FAK inh conf – FAK kinase inhibitors, retest, confirmation, biochemical. shares compounds with FAK blocker. FAK kinase biochemical inhibition assay. inhibition, % at 7 µM. 750 compounds, 28% hits. AID 794, 2007
# An asterisk follows results filed as active; x = no result shown; [ ] = another dose, or the depositor's remark. Unless noted, no stated cut-off is given here; in the data, active means inhibition above about 19%; inactive means the rest.
SMILES,LYP inh 2,EphB4 antag,FAK blocker,LYP act,Rev-RRE block,FAK inh conf
Cc1ccc2[nH]c(C(=O)O)c(-c3ccccc3)c2c1,-5,5,4,4,9,x
COc1ccc2oc(=N)c(C(=O)Nc3ccccc3)cc2c1,-2,-6,-6,-1,-1,x
CCN1CCCC1CNc1ncnc2c1[nH]c1ccc(Cl)cc12 (configuration not stated),-4,2,21*,3,6,2
O=C1c2ccccc2-c2onc3ccc(NCCCn4ccnc4)c1c23,-5,107*[fluorescence artefact?],36*,4,137*[fluorescence artefact?],27*
CCN(CC)C(=O)CSc1nc(N)c2c3c(sc2n1)CC(C)CC3 (configuration not stated),0,-1,28*,-2,-1,32*
CCOc1c2ccc(C(=O)NCCCCc3ccccc3)cc2nn1CC,3,1,-4,-1,7,x
COc1ccc(-n2c(Cc3cccn3C)nnc2SCC(=O)Nc2cccc(NC(C)=O)c2)cc1,-7,6,0,4,10,x
CCn1c(SCC(=O)NCc2ccco2)nnc1-c1c[nH]c2ccccc12,3,8,0,-4,5,x
O=C(Cn1c2ccccc2c(=O)c2ccccc21)N/N=C/c1cc([N+](=O)[O-])ccc1N1CCCCCC1,28*,-1,69*,-25,-20,80*
Cc1c(O)c(CN2CCCC2)cc2c1oc(=O)c1ccccc12,-2,6,40*,-1,5,12
Cc1cc(C)cc(OC(=O)CCN2C(=O)c3ccccc3C2=O)c1,-6,2,3,7,6,x
COc1ccc(-c2ccc(SCC(=O)N3CCCC3)nn2)cc1OC,7,-3,-2,-6,2,x
Cc1cc(C)c(NC(=O)CC(C)(C)C)c(Cl)c1,2,5,73*,-4,5,2
COCCn1c(SCC(=O)NCc2ccco2)nnc1-c1c[nH]c2ccccc12,8,-4,40*,-9,3,1
CSCCC(NC(=O)OC(C)(C)C)C(=O)NC(C(=O)NC(CC(C)C)C(N)=O)C(C)C (configuration not stated),-4,6,-1,0,1,x
CSc1nc(SCCO)c2sc3nc(-c4ccco4)c4c(c3c2n1)CC(C)(C)OC4,22,-3,28*,-22,3,1
CCN(CC)c1ncnc2ccc(Br)cc12,12,3,45*,-10,3,18
CCc1ccc2[nH]c(=O)c(C(c3nnnn3CCOC)N3CCN(c4ccccc4)CC3)cc2c1 (configuration not stated),3,-8,0,-3,3,x
Cc1ccc(C(=O)CNc2nc3c(c(=O)[nH]c(=O)n3C)n2Cc2ccccc2)cc1,10,1,1,-11,4,x
Cc1cccc(N2CSC3=C(C#N)C(c4ccc(C)o4)CC(=O)N3C2)c1 (configuration not stated),14,2,24*,-13,8,9
Cc1cc2oc(=O)cc(CN3CCc4ccccc43)c2cc1Cl,0,0,-2,-2,3,x
COc1ccccc1NS(=O)(=O)c1cc(C(=O)N2CC(C)CC(C)C2)ccc1C (configuration not stated),6,-4,3,-8,-1,x
COc1ccc(C(=O)Nc2nnc(-c3ccco3)s2)cc1,1,4,-2,1,7,x
CC1=CC(C)(C)N(C(=O)CSc2nnc(N)s2)c2c(C)cc(C)cc21,20,1,-2,-17,9,x
Cn1c(=O)oc2cc(S(=O)(=O)Nc3ccc4c(c3)OCO4)ccc21,3,5,11,-6,27,x
SMILES,LYP inh 2,EphB4 antag,FAK blocker,LYP act,Rev-RRE block,FAK inh conf
O=C(CSc1nnc(COc2cccc3cccnc23)o1)N1CCc2ccccc21,-4,7,20*,2,10,8
COc1cc(C(=O)N2CCN(C(=O)Cc3ccccc3)CC2)cc(OC)c1OC,6,9,-2,-8,4,x
CSc1nc2ccc3nc(NC(=O)c4cccs4)sc3c2s1,7,5,40*,-9,8,26*
CN(C)CCCNc1oc(-c2cccc(Cl)c2)nc1C#N,12,0,12,-14,-8,x
COc1ccc(-c2[nH]ncc2/C=N\NS(=O)(=O)c2ccccc2)cc1OC,12,2,22*,-13,5,15
CCOC(=O)c1cnc2ccc(OC)cc2c1Nc1ccc2c(c1)OCCO2,3,-6,24*,3,9,11
Cc1c(Cl)cccc1N=Cc1ccc([N+](=O)[O-])s1,12,-6,25*,-10,10,-1
COc1ccc(-n2cnnc2SCC(=O)Nc2ccc(N3CCOCC3)cc2)cc1,12,-1,-10,-7,3,x
COc1ccc2[nH]c(=O)c(-c3noc(-c4ccccc4)n3)cc2c1,1,3,59*,-3,14,36*
Cc1oc2c(c1C(=O)c1ccc(Cl)cc1)C(=O)C(=O)c1ccccc1-2,2,5,16,2,8,x
COc1ccccc1C1C=C(c2ccc(Cl)cc2)Nc2nc(NS(C)(=O)=O)nn21 (configuration not stated),1,4,0,2,21,x
COc1cc(OC)cc(-c2nc3nc(C)c(CCC(=O)O)c(C)n3n2)c1,-4,3,-1,1,7,x
COC(=O)CSc1nc(C(C)C)nc2ccccc12,-4,-7,40*,1,0,23*
Nc1nnnn1/N=C/c1ccccc1OCc1ccc(Cl)cc1Cl,2,-2,29*,-4,8,4
CCCCC(=O)Nc1sc2c(c1C(N)=O)CCC2,0,3,20*,-4,3,12
Cc1ccc2cc3cc(C(=O)NCc4ccc5c(c4)OCO5)oc3nc2c1,11,-10,28*,-11,2,20*
Nc1ncnc2nc(SCC(=O)N3CCN(c4ccccc4)CC3)[nH]c12,2,12,4,1,10,x
CC1(C)Oc2ccc3ccc(=O)oc3c2/C(=C/N)C1=O,-4,-12,7,1,-4,x
O=[N+]([O-])c1ccc(N/N=C\c2cccn2-c2ccccc2)nc1,3,-1,30*,2,41*,10
CCOC(=O)c1ccc(NC(=O)CSc2nc(C)cc(=O)[nH]2)cc1,4,-1,20*,-3,-3,5
N#CC1=C(N)SC(N)=C(C#N)C1c1c(Cl)cccc1Cl,-3,-2,12,3,11,x
C=CCn1c(SCC(=O)NC2CCS(=O)(=O)C2)nc2scc(C3CC3)c2c1=O (configuration not stated),6,3,-1,-7,3,x
CC(=O)N1CCN(c2ccc(Nc3ncnc4c3oc3ccccc34)cc2)CC1,13,-11,24*,-14,-2,16
